Among the data in ChEMBL document CHEMBL1140298, “Identification of borinic esters as inhibitors of bacterial cell growth and bacterial methyltransferases, CcrM and MenH” (2005) are MIC, Activity and inhibition values, retold here.

For one assay, the system named is Staphylococcus aureus. The assay is described as follows: Antibacterial activity against Staphylococcus aureus ATCC 29213. The format is functional. Put shortly:
(§1)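 MIC determined following NCCLS guidelines.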

For assay [1], the system named is Mycobacterium tuberculosis. Description: Antibacterial activity against Mycobacterium tuberculosis H37Rv. The format is functional. Put shortly: (§2)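 MIC read-out, determined according to NCCLS guidelines.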
For assay [2], the system named is Staphylococcus epidermidis. Description: Antibacterial activity against Staphylococcus epidermidis ATCC 12228. The format is functional. The method, boiled down:
as §1

The subject of a further assay is Moraxella catarrhalis. The assay is described as follows: Antibacterial activity against Moraxella catarrhalis. It counts as functional. The method, boiled down: as §1
A further assay has as its system Enterococcus faecium. Description: Antibacterial activity against Enterococcus faecium CT26. The format is functional. Put shortly: as §1
The next assay concerns Haemophilus influenzae. The assay is described as follows: Antibacterial activity against Haemophilus influenzae ATCC 4976. It counts as functional. Put shortly:
as §1

The next assay has as its system Enterococcus faecalis. Description: Antibacterial activity against Enterococcus faecalis ATCC 29212. The format is functional. Put shortly: as §1
Assay [3] relates to Caulobacter vibrioides. Description: Antibacterial activity against Caulobacter crescentus after 18 hrs. The format is functional.
Assay [4] relates to Yersinia pseudotuberculosis. The assay is described as follows: Antibacterial activity against Yersinia pseudotuberculosis ATCC 29833. The format is functional. Put shortly: as §2
The next assay has as its system Bacillus anthracis. Description: Antibacterial activity against Bacillus anthracis. The format is functional. Put shortly:
as §2

The next assay concerns Francisella tularensis. Description: Antibacterial activity against Francisella tularensis. It counts as functional. Put shortly:
as §2

In another assay the test system is Bacillus subtilis. The assay is described as follows: Antibacterial activity against Bacillus subtilis ATCC 23857. The format is functional. Put shortly: as §1
For assay [5], the system named is Caulobacter vibrioides. The assay is described as follows: Inhibition of Caulobacter crescentus DNA methyltransferase CcrM assessed as transfer of [3H-Me] to DNA at 100 uM relative to control. Put shortly: (§3)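 Inhibitor at 100 uM; methyl transfer from [3H-Me]-AdoMet to DNA substrate measured, expressed as percent of activity without inhibitor.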
For assay [6], the target named is T1, Demethylmenaquinone methyltransferase (Bacillus subtilis (strain 168)) (UniProt P31113).
T1 sequence (whole entry): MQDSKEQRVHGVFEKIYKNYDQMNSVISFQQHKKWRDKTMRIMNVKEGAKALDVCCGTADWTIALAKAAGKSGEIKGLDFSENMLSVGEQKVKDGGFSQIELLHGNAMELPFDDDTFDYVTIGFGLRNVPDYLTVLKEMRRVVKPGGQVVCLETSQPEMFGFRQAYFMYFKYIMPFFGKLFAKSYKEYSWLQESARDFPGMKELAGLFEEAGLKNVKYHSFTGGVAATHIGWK
The assay is described as follows: Inhibition of Bacillus subtilis MenH methyltransferase assessed as {3H-Me] to DNA at 100 uM relative control. The method, boiled down:
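Lysate of E. coli JM109 overexpressing B. subtilis MenH (IPTG 1 mM induction, sonicated) in 0.1 M Tris-HCl pH 8.0, 10 mM MgCl2, 10 mM DTT, 1 uM FPP, 1 uM 1,4-dihydroxy-2-naphthoic acid, 1 uM IPP, 20 uM AdoMet plus [3H]-AdoMet; inhibitor 100 uM final; 37 °C 1 h; acid-methanol quench, hexane/2-propanol extraction, scintillation counting; triplicate; % of no-inhibitor activity.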

Another assay has as its system Escherichia coli. The assay is described as follows: Inhibition of Escherichia coli DNA methyltransferase Dam assessed as transfer of [3H-Me] to DNA at 100 uM relative to control. Put shortly: as §3

In brackets after ≈: the same amount, converted by molar mass. Activity calls are given as the source filed them. The rule behind the calls is not given here.

Turning to `Fc1ccc(B(Oc2cccc3cccnc23)c2ccc(F)cc2)cc1`, the MIC amounted to 4 µg/mL (≈ 11.6 µM) against Staphylococcus aureus; 0.62 µg/mL (≈ 1.8 µM) in assay [1]; 2 µg/mL (≈ 5.79 µM) in [2]; 2 µg/mL (≈ 5.79 µM) against Moraxella catarrhalis; 32 µg/mL (≈ 92.7 µM) against Enterococcus faecium; 4 µg/mL (≈ 11.6 µM) against Haemophilus influenzae. Moreover, the MIC was determined as 32 µg/mL (≈ 92.7 µM) against Enterococcus faecalis and 12.5 µg/mL (≈ 36.2 µM) against Caulobacter vibrioides [3].

Turning to `C=CB(Oc1cccc2cccnc12)c1cccc(F)c1`, the MIC in the assay on Staphylococcus aureus is 2 µg/mL (≈ 7.22 µM); in assay [4] it was 32 µg/mL (≈ 115 µM); in assay [1] it was 0.31 µg/mL (≈ 1.12 µM); with Bacillus anthracis, 8 µg/mL (≈ 28.9 µM); in assay [2] it was 1 µg/mL (≈ 3.61 µM); with Francisella tularensis it was 16 µg/mL (≈ 57.7 µM). Also, the MIC was 1 µg/mL (≈ 3.61 µM) with Moraxella catarrhalis; 2 µg/mL (≈ 7.22 µM) with Bacillus subtilis; 2 µg/mL (≈ 7.22 µM) in the assay on Enterococcus faecium; 2 µg/mL (≈ 7.22 µM) with Haemophilus influenzae; more than 64 µg/mL against Enterococcus faecalis.

As to `Cc1ccc2cccc(OB(c3ccc(Cl)cc3)c3ccc(Cl)cc3)c2n1`, the MIC with Staphylococcus aureus was 16 µg/mL (≈ 40.8 µM); in assay [2], 8 µg/mL (≈ 20.4 µM); in the assay with Francisella tularensis, 6 µg/mL (≈ 15.3 µM); in the assay with Enterococcus faecium it was 16 µg/mL (≈ 40.8 µM); in the assay with Enterococcus faecalis, 32 µg/mL (≈ 81.6 µM); against Caulobacter vibrioides [3] it was 2 µg/mL (≈ 5.1 µM). Besides, in the assay with Caulobacter vibrioides [5], the outcome was Active.

As for `C=CB(Oc1cccc2cccnc12)c1ccc(Cl)cc1`, the MIC with Staphylococcus aureus is 2 µg/mL (≈ 6.81 µM); in [4] it was 32 µg/mL (≈ 109 µM); in assay [1], 0.62 µg/mL (≈ 2.11 µM); in [2] it was 1 µg/mL (≈ 3.41 µM); in the assay on Moraxella catarrhalis it was 1 µg/mL (≈ 3.41 µM); against Bacillus subtilis, 4 µg/mL (≈ 13.6 µM). For the same molecule, the MIC in the assay with Enterococcus faecium is 4 µg/mL (≈ 13.6 µM); with Haemophilus influenzae it was 2 µg/mL (≈ 6.81 µM); in the assay with Enterococcus faecalis it was more than 64 µg/mL.

Take `C=CB(Oc1cccc2cccnc12)c1ccccc1Cl`: the MIC with Staphylococcus aureus turned out to be 2 µg/mL (≈ 6.81 µM); in assay [4], 32 µg/mL (≈ 109 µM); in assay [1] it was 0.31 µg/mL (≈ 1.06 µM); in assay [2] it was 1 µg/mL (≈ 3.41 µM); in the assay with Francisella tularensis, 16 µg/mL (≈ 54.5 µM); in the assay with Moraxella catarrhalis, 1 µg/mL (≈ 3.41 µM). For the same molecule, the MIC against Bacillus subtilis amounted to 4 µg/mL (≈ 13.6 µM); against Enterococcus faecium it was 2 µg/mL (≈ 6.81 µM); in the assay with Haemophilus influenzae, 2 µg/mL (≈ 6.81 µM); against Enterococcus faecalis, 64 µg/mL (≈ 218 µM).

With `Clc1cccc(B(Oc2cccc3cccnc23)c2cccc(Cl)c2)c1`, the MIC against Staphylococcus aureus stood at 1 µg/mL (≈ 2.65 µM); in [4], 32 µg/mL (≈ 84.6 µM); in [1] it was 0.62 µg/mL (≈ 1.64 µM); against Bacillus anthracis, 6.25 µg/mL (≈ 16.5 µM); in [2], 2 µg/mL (≈ 5.29 µM); against Francisella tularensis it was 0.01 µg/mL (≈ 0.0265 µM). Moreover, the MIC with Moraxella catarrhalis came to 2 µg/mL (≈ 5.29 µM); against Bacillus subtilis, 2 µg/mL (≈ 5.29 µM); in the assay on Enterococcus faecium it was 4 µg/mL (≈ 10.6 µM); in the assay on Haemophilus influenzae, 8 µg/mL (≈ 21.2 µM); in the assay on Enterococcus faecalis, 32 µg/mL (≈ 84.6 µM). Also, in the assay on Caulobacter vibrioides [5], the result was Active.

Turning to `C=CB(Oc1cccc2cccnc12)c1cccc(Cl)c1`, the MIC worked out at 2 µg/mL (≈ 6.81 µM) in the assay on Staphylococcus aureus; 16 µg/mL (≈ 54.5 µM) in assay [4]; 0.62 µg/mL (≈ 2.11 µM) in [1]; 8 µg/mL (≈ 27.3 µM) against Bacillus anthracis; 1 µg/mL (≈ 3.41 µM) in [2]; 4 µg/mL (≈ 13.6 µM) against Moraxella catarrhalis. Moreover, the MIC is 4 µg/mL (≈ 13.6 µM) in the assay with Bacillus subtilis, 4 µg/mL (≈ 13.6 µM) against Enterococcus faecium, 4 µg/mL (≈ 13.6 µM) against Haemophilus influenzae and 64 µg/mL (≈ 218 µM) with Enterococcus faecalis. Further, the inhibition in assay [6] was 50%.

As for `C=CB(Oc1cccc2cccnc12)c1ccccc1`, the MIC in the assay on Staphylococcus aureus was 2 µg/mL (≈ 7.72 µM); in assay [4], 32 µg/mL (≈ 123 µM); in assay [2] it was 1 µg/mL (≈ 3.86 µM); in the assay with Moraxella catarrhalis, 2 µg/mL (≈ 7.72 µM); in the assay on Enterococcus faecium, 4 µg/mL (≈ 15.4 µM); against Haemophilus influenzae, 16 µg/mL (≈ 61.7 µM). This molecule also had an MIC against Enterococcus faecalis of more than 64 µg/mL.

Turning to `C=CB(Oc1cccc2cccnc12)c1ccc(F)c(Cl)c1`, the MIC with Staphylococcus aureus was 2 µg/mL (≈ 6.42 µM); in assay [4], 32 µg/mL (≈ 103 µM); in assay [1], 0.62 µg/mL (≈ 1.99 µM); in assay [2] it was 1 µg/mL (≈ 3.21 µM); against Moraxella catarrhalis, 2 µg/mL (≈ 6.42 µM); in the assay on Bacillus subtilis, 4 µg/mL (≈ 12.8 µM). For the same molecule, the MIC against Enterococcus faecium stood at 2 µg/mL (≈ 6.42 µM); with Haemophilus influenzae, 4 µg/mL (≈ 12.8 µM); against Enterococcus faecalis, 32 µg/mL (≈ 103 µM).

For the molecule `Clc1ccc(C(Oc2cccc3cccnc23)c2ccc(Cl)cc2)cc1`, the MIC against Staphylococcus aureus is more than 64 µg/mL; in assay [4] it was more than 64 µg/mL; in assay [1] it was more than 5 µg/mL; in assay [2], more than 64 µg/mL; with Bacillus subtilis, more than 64 µg/mL; against Enterococcus faecium it was more than 64 µg/mL. Also, the MIC against Haemophilus influenzae and with Enterococcus faecalis was more than 64 µg/mL in each case. Further, the result with Escherichia coli and in the assay on Caulobacter vibrioides [5] was inactive.

For `Clc1ccc(B(Oc2cccc3cccnc23)c2ccc(Cl)cc2)cc1`, the MIC came out at 2 µg/mL (≈ 5.29 µM) in the assay on Staphylococcus aureus; 64 µg/mL (≈ 169 µM) in assay [4]; 0.31 µg/mL (≈ 0.82 µM) in assay [1]; 6.25 µg/mL (≈ 16.5 µM) in the assay with Bacillus anthracis; 2 µg/mL (≈ 5.29 µM) in [2]; 0.03 µg/mL (≈ 0.0794 µM) against Francisella tularensis. The MIC in the assay on Moraxella catarrhalis is 2 µg/mL (≈ 5.29 µM); in the assay on Bacillus subtilis, 2 µg/mL (≈ 5.29 µM); against Enterococcus faecium, 4 µg/mL (≈ 10.6 µM); against Haemophilus influenzae it was 8 µg/mL (≈ 21.2 µM); with Enterococcus faecalis, 4 µg/mL (≈ 10.6 µM); against Caulobacter vibrioides [3] it was 4 µg/mL (≈ 10.6 µM). Further, the outcome in the assay on Caulobacter vibrioides [5] was Active.

For `Clc1ccc(B(Oc2ccc(Cl)c3cccnc23)c2ccc(Cl)cc2)cc1`, the MIC in the assay with Staphylococcus aureus turned out to be 0.5 µg/mL (≈ 1.21 µM); in [4], 8 µg/mL (≈ 19.4 µM); in assay [1], 0.62 µg/mL (≈ 1.5 µM); in the assay on Bacillus anthracis, 5.3 µg/mL (≈ 12.8 µM); in assay [2], 0.25 µg/mL (≈ 0.606 µM); with Francisella tularensis, 0.01 µg/mL (≈ 0.0242 µM). For the same molecule, the MIC against Moraxella catarrhalis is not above 0.125 µg/mL; against Bacillus subtilis, 32 µg/mL (≈ 77.6 µM); with Enterococcus faecium, 2 µg/mL (≈ 4.85 µM); with Haemophilus influenzae, 0.25 µg/mL (≈ 0.606 µM); against Enterococcus faecalis, 32 µg/mL (≈ 77.6 µM); against Caulobacter vibrioides [3], 2.6 µg/mL (≈ 6.3 µM). Further, the result with Caulobacter vibrioides [5] was Active.

As to `C=CB(Oc1cccc2cccnc12)c1cccc(C#N)c1`, the MIC worked out at 1 µg/mL (≈ 3.52 µM) in the assay with Staphylococcus aureus; 32 µg/mL (≈ 113 µM) in assay [4]; 0.62 µg/mL (≈ 2.18 µM) in assay [1]; 8 µg/mL (≈ 28.2 µM) with Bacillus anthracis; 1 µg/mL (≈ 3.52 µM) in assay [2]; 8 µg/mL (≈ 28.2 µM) with Francisella tularensis. Besides, the MIC stood at 2 µg/mL (≈ 7.04 µM) against Moraxella catarrhalis; 4 µg/mL (≈ 14.1 µM) in the assay with Bacillus subtilis; 2 µg/mL (≈ 7.04 µM) against Enterococcus faecium; 2 µg/mL (≈ 7.04 µM) against Haemophilus influenzae; 8 µg/mL (≈ 28.2 µM) against Enterococcus faecalis.

As usually defined, the inhibition is the percentage by which the read-out fell short of the control.
